Tests used:
G12 cells = test: Growth of glioma patient-derived xenograft cells in vitro; assay type: cell-based; conditions: Homo sapiens, read-out: inhibitory activity against G12 cell growth
Stat1:Stat1 = biological target: T1, Stat1:Stat1 (Mus musculus, UniProt P42225); test: Cell-free EMSA, EGF-stimulated NIH3T3/hEGFR nuclear extracts; assay type: biochemical; conditions: 5 μM, 30 min pre-incubation
T1 sequence (P42225 2-749 limits assumed): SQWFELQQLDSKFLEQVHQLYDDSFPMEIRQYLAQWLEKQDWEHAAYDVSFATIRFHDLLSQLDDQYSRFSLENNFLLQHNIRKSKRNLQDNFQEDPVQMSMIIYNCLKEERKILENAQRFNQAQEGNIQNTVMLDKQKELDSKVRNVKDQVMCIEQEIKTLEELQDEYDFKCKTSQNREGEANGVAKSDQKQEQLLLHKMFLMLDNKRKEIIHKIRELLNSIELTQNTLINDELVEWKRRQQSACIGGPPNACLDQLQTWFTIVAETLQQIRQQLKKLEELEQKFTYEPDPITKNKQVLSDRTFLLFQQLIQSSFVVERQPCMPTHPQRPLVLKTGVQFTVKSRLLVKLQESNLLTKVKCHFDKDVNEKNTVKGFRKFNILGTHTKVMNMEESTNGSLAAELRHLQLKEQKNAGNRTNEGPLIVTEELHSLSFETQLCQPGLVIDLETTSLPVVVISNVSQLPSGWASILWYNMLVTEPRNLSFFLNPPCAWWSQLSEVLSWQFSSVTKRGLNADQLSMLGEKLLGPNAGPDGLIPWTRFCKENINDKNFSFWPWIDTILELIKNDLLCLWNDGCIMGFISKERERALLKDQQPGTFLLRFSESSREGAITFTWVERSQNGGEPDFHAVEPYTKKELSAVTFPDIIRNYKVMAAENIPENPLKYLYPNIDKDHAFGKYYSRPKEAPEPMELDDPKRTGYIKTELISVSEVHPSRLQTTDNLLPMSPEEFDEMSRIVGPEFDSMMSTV
In short: (§1)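 Nuclear extracts from EGF-stimulated NIH3T3/hEGFR fibroblasts, containing active Stat1, Stat3 and Stat5, preincubated with 5 μM test compound for 30 min at room temperature. Then incubated 30 min with 32P-labelled probe before EMSA: hSIE (Stat1/Stat3 binding) or MGFe (bovine β-casein element; Stat1/Stat5 binding). STAT:DNA bands quantified as percent of control.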

G22 cells [1] = test: Growth of glioma patient-derived xenograft cells in vitro; assay type: cell-based; conditions: Homo sapiens, read-out: inhibitory activity against growth of G22 cells
Stat3 = Stat3 DNA-binding activity/EMSA of nuclear extracts from treated glioma cells; assay type: cell-based, human; conditions: 5 μM, glioma cells, EMSA
MCF-7 cells = test: CyQuant cell proliferation assay; assay type: cell-based; conditions: Homo sapiens, MCF7, 72 h, read-out: IC50 cell proliferation MCF-7
In short: (§2)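 CyQuant DNA-dye proliferation assay on cultured cells after 72 h exposure to test compound. Viability expressed relative to DMSO-treated control cells.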

U373MG cells = test: CyQuant cell proliferation assay; assay type: cell-based; conditions: Homo sapiens, U373 MG, 72 h, read-out: IC50 cell proliferation U373MG
In short: as §2

[2] = test system: suppressors of cytokine signaling (SOCS)3; test: Immunoblotting, U251MG glioma cells; assay type: cell-based, human; conditions: 5 μM
In short: (§3)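 U251MG cells given 5 μM test compound for 0–24 h. Whole-cell lysates of equal total protein immunoblotted for pErk1/2, Erk1/2, pS-Akt, Akt, pJAK2, JAK2, SOCS3 and PTP1B, with β-actin or GAPDH as loading reference.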

[3] = test system: U251MG subcutaneous tumor xenografts; test: Subcutaneous glioma xenograft tumor growth; assay type: in vivo, mouse; conditions: 2 mg/kg, oral gavage, 33 days
In short: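 Female athymic nude mice, 4 weeks old, injected subcutaneously in the left flank with 7.3 ×10^6 U251MG cells in PBS/matrigel. At 20 days (tumours 170–250 mm3), mice grouped by matched mean tumour size. Dosed 2 mg/kg by oral gavage in 1% DMSO vehicle, three times weekly, for 33 days. Caliper volumes (V = 0.52 × a2 × b) and body weights recorded; paired t test against vehicle.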

MDA-MB-231 cells = test: CyQuant cell proliferation assay; assay type: cell-based, human; conditions: Homo sapiens, MDA-MB-231, 72 h, read-out: IC50 cell proliferation MDA-MB-231
In short: as §2

pStat3 [4] = test: Immunoblotting of pStat3 in patient-derived xenograft cells; assay type: cell-based, human; conditions: 5 μM, 3 h
In short: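 Glioma patient-derived xenograft G22 cells (DMEM, 5–10% heat-inactivated FBS) given 5 μM test compound for 0–24 h. Whole-cell lysates immunoblotted for pStat3 and Stat3, with GAPDH as loading reference.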

U251MG cells [5] = test: Scratch assay for migration; assay type: cell-based, human; conditions: 5 μM, 19-h treatment
In short: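 Sub-confluent U251MG monolayers wounded with pipette tips and treated once with test compound (0–5 μM) or DMSO vehicle. Cells allowed to migrate into the denuded area over 19 h, then imaged by microscopy at 10×.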

pStat3 [6] = test: Immunoblots of tumor tissue lysates from treated mice; assay type: in vivo, mouse; conditions: four-to-five cases out of six
In short: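 After oral dosing, lysates of residual subcutaneous U251MG tumour tissue from treated and 1% DMSO vehicle mice. Immunoblotted for pStat3 and Stat3, with GAPDH as loading reference.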

[7] = Body weights and signs of toxicity in tumor-bearing mice; assay type: in vivo; conditions: 2 mg/kg, oral gavage, 33 days
Stat5:Stat5 = test: Cell-free EMSA, EGF-stimulated NIH3T3/hEGFR nuclear extracts, MGFe probe; assay type: biochemical, mouse; conditions: 5 μM, 30 min pre-incubation
In short: as §1

G22 cells [8] = test: 3D spheroid assay; assay type: cell-based, human; conditions: 5 μM, treated once
pS-Akt = test: Immunoblotting, U251MG glioma cells; assay type: cell-based, human; conditions: 5 μM
In short: as §3

U251MG cells [9] = test: Immunofluorescence staining/confocal microscopy of mitosis; assay type: cell-based, human; conditions: 15 h treatment
In short: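 U251MG cells on coverslips synchronised by double thymidine block (2 mM) and released for 9 h. Then given DMSO, 100 nM paclitaxel or 8 μM test compound for 15 h. Fixed in 4% paraformaldehyde, permeabilised with 0.1% digitonin and blocked in 0.2% BSA. Stained with anti-β-tubulin (1:350) and anti-MAP1B (1:300) for 1 h at room temperature, then fluorescent secondaries and DAPI; confocal imaging.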

U251MG cells [10] = test: Colony survival assay; assay type: cell-based, human; conditions: 1 μM, treated once
In short: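 Cells seeded as single cells at 250 per well and treated once the next day with test compound (0–5 μM) for 72 h. Grown until large colonies were visible: 1 week for NIH3T3, 2 weeks for U251MG. Colonies stained with crystal violet for 4 h and counted.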

Stat3:Stat3 = Stat3:Stat3 (Mus musculus, UniProt P42227); test: Cell-free EMSA, nuclear extracts pre-incubated with compound, hSIE probe; assay type: biochemical
Chain of Stat3:Stat3 (P42227 2-770 limits assumed): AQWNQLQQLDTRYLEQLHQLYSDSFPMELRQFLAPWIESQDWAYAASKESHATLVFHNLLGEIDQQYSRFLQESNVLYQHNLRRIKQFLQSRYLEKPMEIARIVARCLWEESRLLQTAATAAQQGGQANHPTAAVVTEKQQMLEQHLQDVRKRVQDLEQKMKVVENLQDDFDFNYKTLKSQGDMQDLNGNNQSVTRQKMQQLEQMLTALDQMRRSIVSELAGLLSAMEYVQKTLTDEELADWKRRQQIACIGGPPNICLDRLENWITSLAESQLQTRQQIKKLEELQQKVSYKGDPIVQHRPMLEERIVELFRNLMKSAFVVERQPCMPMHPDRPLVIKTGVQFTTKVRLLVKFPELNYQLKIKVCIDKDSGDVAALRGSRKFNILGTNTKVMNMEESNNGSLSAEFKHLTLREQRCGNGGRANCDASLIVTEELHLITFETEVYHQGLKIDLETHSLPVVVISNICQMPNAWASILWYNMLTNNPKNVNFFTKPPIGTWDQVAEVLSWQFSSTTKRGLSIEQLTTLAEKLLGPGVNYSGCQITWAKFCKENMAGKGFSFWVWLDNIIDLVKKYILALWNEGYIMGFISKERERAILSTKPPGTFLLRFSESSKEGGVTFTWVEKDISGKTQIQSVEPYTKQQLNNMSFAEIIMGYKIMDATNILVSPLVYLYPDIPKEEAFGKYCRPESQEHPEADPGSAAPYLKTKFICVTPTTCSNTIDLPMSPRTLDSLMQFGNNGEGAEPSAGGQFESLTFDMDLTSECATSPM

[11] = test system: protein tyrosine phosphatase (PTP)1B; test: Immunoblotting, U251MG glioma cells; assay type: cell-based, human; conditions: 5 μM
In short: as §3

**Q.** For C/C=C(\C)C(=O)OCC1=C2/C(=C\[C@@]3(C)CC[C@](O)(O3)[C@H](C)C[C@@H]2O)OC1=O [Compound 22], which inhibition at 5 µM (G12 cells) is on record?
**A.** Its inhibition at 5 µM is 25 to 35%.

**Q.** And the “effect on Stat1:Stat1 activity, cell-free EMSA” value (Stat1:Stat1)?
**A.** The value was “weak effects”.

**Q.** And the inhibition at 5 µM (G22 cells [1])?
**A.** The inhibition at 5 µM was 45 to 60%.

**Q.** What about the “effect on Stat3 DNA-binding activity in treated tumor cells” value (Stat3) of the same compound?
**A.** Its value is “strongly inhibited”.

**Q.** What about the IC50 (MCF-7 cells) of the same compound?
**A.** The IC50 was 4.8 to 9.6 µM.

**Q.** What about the IC50 (U373MG cells) of the same compound?
**A.** Its IC50 is 6.6 to 8.2 µM.

**Q.** What about the “effect on SOCS3 levels” value [2] of the same compound?
**A.** Its value is “no effects”.

**Q.** What about the “growth of subcutaneous U251MG xenografts” value [3] of the same compound?
**A.** The value was “inhibited growth”.

**Q.** And the IC50 (MDA-MB-231 cells)?
**A.** The IC50 was 5.2 to 9.1 µM.

**Q.** And the “effect on Phospho-Stat3 in G22 cells” value (pStat3 [4])?
**A.** The value was “strongly inhibited”.

**Q.** And the “migration into the denuded area” value (U251MG cells [5])?
**A.** Its value is “slowed migration”.

**Q.** What about the “pStat3 and Stat3 levels in residual tumor tissues” value (pStat3 [6]) of the same compound?
**A.** The value was “lower”.

**Q.** What about the “body weights or obvious signs of toxicity” value [7] of the same compound?
**A.** Its value is “No significant changes”.

**Q.** And the “effect on Stat5:Stat5 activity, cell-free EMSA” value (Stat5:Stat5)?
**A.** The value was “weak effects”.

**Q.** What about the 3D spheroid growth (G22 cells [8]) of the same compound?
**A.** Its 3D spheroid growth is “decreased 3D spheroid growth”.

**Q.** And the “effect on pS-Akt levels” value (pS-Akt)?
**A.** Its value is “no effects”.

**Q.** What about the “chromatid structures and sister-chromatids segregation (mitosis)” value (U251MG cells [9]) of the same compound?
**A.** The value was “caused defects”.

**Q.** And the U251MG colony formation (U251MG cells [10])?
**A.** The U251MG colony formation was “completely inhibited”.

**Q.** What about the “Stat3:Stat3/DNA-binding activity (complexation), cell-free EMSA” value (Stat3:Stat3; 5 μM, 30 min pre-incubation, NIH3T3/v-Src nuclear extracts) of the same compound?
**A.** The value was “diminished”.

**Q.** What about the “Stat3:Stat3/DNA complexation in the presence of Cys” value (Stat3:Stat3; in the presence of 50 μM Cys) of the same compound?
**A.** Its value is “strongly inhibited”.

**Q.** And the “effect on PTP1B levels” value [11]?
**A.** Its value is “no effects”.
